Rows were chosen to be rich in hits. Some 2.9% of all compounds tested hit in one or more screens of this group.
ERAP1 HTS inh – blocks human ERAP1 aminopeptidase activity; recombinant ERAP1, Leu-AMC fluorescence, 60 min; Q9NZ08; 0.15% of 340,000 active; inhibition, % at 10.7 µM; AID 652197;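 active = mean replicate inhibition of at least 30%, or all replicates individually reaching that 30% level; inactive = mean below 30% and not every replicate reaching it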
CAL PDZ FP-1 – blocks peptide binding to the human CAL PDZ domain | inhibition, % at 24.9 µM | purified CAL PDZ, TMR-peptide fluorescence polarization, 1 h | Q9HD26 | 0.92% of 300,000 active;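 active = mean inhibition of at least 30% with at least half of replicates also reaching 30%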
S100A4 inh HTS – blocks human S100A4 binding to myosin IIA peptide | P26447 | S100A4/TAMRA-MyoIIA peptide fluorescence polarization | inhibition, % at 10.7 µM | 0.14% of 360,000 active;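 active = mean inhibition of at least 70% across replicates, with every replicate also reaching that level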
Target sequence (P26447 whole entry, looked up): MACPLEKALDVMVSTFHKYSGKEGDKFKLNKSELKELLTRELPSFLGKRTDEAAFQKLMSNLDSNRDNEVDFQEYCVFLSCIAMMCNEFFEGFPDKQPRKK
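Test system: S100A4 monomer protein; Medium: HEPES pH 7.2 with CaCl2, KCl, NaCl, DTT, Triton; Probe or stimulus: TAMRA-labelled myosin IIA heavy-chain peptide probe, 5 nM; Doses: one dose per compound; Times: polarization read 5 min after assay mix addition, stable 5–60 min; Benchmarks: neutral control DMSO, positive control TFP.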
SIRT5 inh – sirtuin-5 (human) deacylase inhibition. Q9NXA8. Purified SirT5, succinyl-peptide AMC, trypsin-coupled fluorescence. inhibition, % at 15 µM. 1.1% of 330,000 active. AID 652115; in the data active = inhibition above about 15%
Target sequence (Q9NXA8 whole entry, looked up): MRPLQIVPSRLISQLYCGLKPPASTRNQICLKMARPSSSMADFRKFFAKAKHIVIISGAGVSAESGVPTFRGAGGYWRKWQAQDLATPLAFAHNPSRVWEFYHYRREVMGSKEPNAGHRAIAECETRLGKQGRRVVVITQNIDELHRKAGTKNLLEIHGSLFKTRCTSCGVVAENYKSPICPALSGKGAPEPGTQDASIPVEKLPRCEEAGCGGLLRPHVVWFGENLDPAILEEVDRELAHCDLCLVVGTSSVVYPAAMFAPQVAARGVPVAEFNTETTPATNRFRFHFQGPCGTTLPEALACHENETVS
CAL PDZ FP-2 – inhibitors of human CAL PDZ peptide binding; Q9HD26; purified CAL PDZ, TMR-peptide fluorescence polarization, 1 h; inhibition, % at 20 µM; 0.02% of 330,000 active;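 active = highest replicate inhibition of at least 40%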
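Test system: purified CerCALP PDZ construct; Compound dosing: one concentration, 20 µM compound; Also added: TMR-labelled reporter peptide T*-PRC34 bound in PDZ groove; Read-out: inhibition from polarization loss; Controls: unlabelled peptide and DMSO controls; Signal: FP readout, S and P plane fluorescence; Incubation: 1 h at RT.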
DENV2 CPE rescue – inhibitors of DENV2 cytopathic effect; DENV2-infected cells, cytopathic effect rescue, plate reader; CPE inhibition, % at 9.99 µM; 1.7% of 350,000 active; AID 651640; in the data active = CPE inhibition above about 20%, passing the limit was not always enough; tested in BHK-21 cells
Of the large screens only hits and unclear results are named; the others gave an inactive call; ! = a repeat was not active.

Cc1cc(C)n(/N=C\c2c(O)ccc3ccccc23)c(=O)c1C(N)=O	CAL PDZ FP-1 50.4 (no result: ERAP1 HTS inh, S100A4 inh HTS, SIRT5 inh, DENV2 CPE rescue)
COc1ccc(S(=O)(=O)Nc2ccc3c(c2)C(=O)N([C@H](C)CO)C[C@H](C)[C@@H](CN(C)C(=O)Cc2ccccc2)OCCCC[C@H](C)O3)cc1	none (no result: CAL PDZ FP-1, CAL PDZ FP-2)
Cc1ccc(S(=O)(=O)N2CCOC2CNC(=O)C(=O)NCCc2ccccc2)cc1 (stereo unspecified)	CAL PDZ FP-1 33.2
O=C(CNC(=O)C1COc2ccccc2O1)N/N=C\c1ccc(Br)cc1 (stereo unspecified)	SIRT5 inh 23
CC(C)C[C@@H](CN1CCC[C@@H]1CN1C(=S)NC[C@@H]1Cc1ccc(O)cc1)N1C[C@H](Cc2ccc(O)cc2)N(CC2CCCCC2)C1=S	DENV2 CPE rescue 28 (no result: CAL PDZ FP-1, CAL PDZ FP-2)
C[C@@H]1CN([C@H](C)CO)C(=O)CCCn2nncc2CO[C@@H]1CN(C)C(=O)c1ccc2ccn(C)c2c1	none (no result: CAL PDZ FP-1, CAL PDZ FP-2)
CC(C)NC(=O)N(C)C[C@H]1OCc2cnnn2CCCC(=O)N([C@H](C)CO)C[C@@H]1C	DENV2 CPE rescue 92! (no result: CAL PDZ FP-1, CAL PDZ FP-2)
C[C@@H]1CN([C@H](C)CO)C(=O)c2cccc(NC(=O)Nc3ccc(C(F)(F)F)cc3)c2O[C@@H]1CN(C)C(=O)Nc1ccccc1	DENV2 CPE rescue 43 (no result: CAL PDZ FP-1, CAL PDZ FP-2)
C/C=C/c1ccc([C@H]2[C@@H](CO)N(C(=O)NCCC)[C@@H]2CNC(=O)C2CCC2)cc1	none (no result: ERAP1 HTS inh, CAL PDZ FP-1, S100A4 inh HTS, SIRT5 inh, CAL PDZ FP-2)
COc1cc(NC(=O)c2ccco2)c(OC)cc1NC(=O)c1cc(OC)c(OC)c(OC)c1	CAL PDZ FP-1 97 (no result: ERAP1 HTS inh, S100A4 inh HTS, SIRT5 inh, DENV2 CPE rescue)
CCn1cnc2sc(C(=O)Oc3cccc(C)c3)c(C)c2c1=O	CAL PDZ FP-1 42
Cc1ccc(NC(=O)C2CCN(C(=O)c3ccco3)CC2)cc1C	SIRT5 inh 79.2
COc1ccc(S(=O)(=O)/N=C2/NC(=O)/C(=C/c3ccco3)S2)cc1	SIRT5 inh 16.1 (no result: DENV2 CPE rescue)
CC(C)NC(=O)N[C@H]1CC[C@@H](CC(=O)O)O[C@H]1CO	none (no result: CAL PDZ FP-1, CAL PDZ FP-2)
Cc1cc(C)c(N2C(=NC(=O)CCCC(=O)O)SC3CS(=O)(=O)CC32)c(C)c1 (stereo unspecified)	CAL PDZ FP-1 41 (no result: ERAP1 HTS inh, S100A4 inh HTS, SIRT5 inh, DENV2 CPE rescue)
COC(=O)[C@]12CCCCC=C1N(Cc1cccc3ccccc13)C(=O)[C@H](CC(=O)NCCC(C)C)C2	DENV2 CPE rescue 109 (no result: CAL PDZ FP-1, CAL PDZ FP-2)
O=C(C[C@H]1C[C@@H]2c3cc(NC(=O)NC4CCCC4)ccc3O[C@@H]2[C@H](CO)O1)NCc1ccc(Cl)cc1	none (no result: CAL PDZ FP-1, CAL PDZ FP-2)
O=C1CCC(C(=O)OCC(=O)Nc2ccc(SC(F)F)cc2)=NN1	DENV2 CPE rescue 29 (no result: CAL PDZ FP-1, CAL PDZ FP-2)
CC(C)n1c(=O)[nH][nH]c1=S	ERAP1 HTS inh 85.2 (no result: CAL PDZ FP-1, CAL PDZ FP-2)
Cc1ccc(CN2C(=NC(=O)CCC(=O)O)SC3CS(=O)(=O)CC32)cc1 (stereo unspecified)	none
